# DNMT1 inh – human DNMT1 methyltransferase inhibitors, primary screen, biochemical, molecular beacon, fluorescence, HinP1I cleavage, uHTS; DNA (cytosine-5)-methyltransferase 1 (Homo sapiens), P26358; inhibition (reported as % activation of signal), % at 10 µM; actives 0.83% (n = 360,000); AID 588458, 2011; in the data active = inhibition above about 50%
# CSN deneddyl inh – inhibitors of CSN-mediated cullin deneddylation, primary screen, biochemical, fluorescence polarization, uHTS | actives 0.38% (n = 360,000) | Purified CSN, SCF-Nedd8-OG deneddylation | inhibition, % at 12.5 µM | COP9 signalosome complex subunit 5 (Homo sapiens), Q92905;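 active = pattern-corrected inhibition above about 35%, with an unprinted fluorescence ratio check between 0.5 and 1.5, limit read from the data, passing the limit was not always enough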;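 also: 0% = enzyme with substrate and 100% = substrate without enzyme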
#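 Test system: Human Csn5 produced in HEK293T cells | Compound: 12.5 µM single point | Times: 90 min, room temperature | Signal: Fluorescence polarization readout | Read-out basis: % inhibition of substrate cleavage by Csn5 | Controls: no-enzyme wells high, enzyme-with-substrate wells low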
# LMPTP block – LMPTP phosphatase inhibitors, primary screen, biochemical, fluorescence intensity, uHTS. recombinant LMPTP-A, OMFP fluorogenic substrate. inhibition, % at 20 µM. actives 0.22% (n = 360,000);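 active = compounds that cut the enzyme signal by at least half of the control window in the single-dose screen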;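 also: plate controls were DMSO wells with enzyme plus substrate for no effect and substrate without enzyme for full effect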
#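 Test system – LMPTP-A enzyme · Amount – LMPTP-A at 0.625 nM final in the reaction · Buffer or medium – Bis-Tris pH 6.0, DTT, detergent · Reagent – OMFP 400 µM · Doses – single 20 µM dose · Schedule – reaction 50 min, room temperature, dark · Detection – fluorescence intensity of OMFP turnover product · Evaluation – percent inhibition versus substrate-only and uninhibited controls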
# STEP inh – STEP phosphatase inhibitors, primary screen, biochemical, fluorescence intensity, uHTS; recombinant STEP, OMFP fluorogenic substrate; inhibition, % at 20 µM; actives 0.25% (n = 360,000); Tyrosine-protein phosphatase non-receptor type 5 (Homo sapiens), P54829;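 active = inhibition at 20 µM, scaled per plate between control wells, above about 37%, limit read from the data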;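 also: 0% = DMSO with enzyme and substrate and 100% = substrate only without enzyme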
# Target sequence (P54829 whole entry, looked up): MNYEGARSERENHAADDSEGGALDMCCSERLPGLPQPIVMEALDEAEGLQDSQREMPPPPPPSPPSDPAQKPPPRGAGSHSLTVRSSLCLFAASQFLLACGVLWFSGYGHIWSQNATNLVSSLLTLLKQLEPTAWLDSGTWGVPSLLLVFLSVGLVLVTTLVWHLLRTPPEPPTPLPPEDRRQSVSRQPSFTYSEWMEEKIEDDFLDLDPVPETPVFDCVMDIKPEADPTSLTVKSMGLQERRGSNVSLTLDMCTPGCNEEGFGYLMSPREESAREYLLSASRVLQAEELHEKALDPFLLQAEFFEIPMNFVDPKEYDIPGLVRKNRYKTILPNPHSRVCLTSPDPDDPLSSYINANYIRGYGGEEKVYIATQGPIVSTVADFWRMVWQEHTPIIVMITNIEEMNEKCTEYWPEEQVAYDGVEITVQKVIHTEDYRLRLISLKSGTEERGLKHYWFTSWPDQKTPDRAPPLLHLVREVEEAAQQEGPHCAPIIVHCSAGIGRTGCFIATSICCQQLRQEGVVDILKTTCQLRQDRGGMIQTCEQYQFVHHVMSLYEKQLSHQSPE
#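 System: isolated STEP enzyme; schedule: 20 min enzyme reaction at room temperature, protected from light; medium: Bis-Tris buffer pH 6.0, 2.5 mM DTT, 0.005% Tween 20; signal: fluorescence, 480/540 nm; dosing: single compound dose of 20 µM, 1% DMSO final; also added: OMFP substrate, 25 µM final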
# Scp1 inh – Scp-1 phosphatase inhibitors, primary screen, biochemical, colorimetric, uHTS | Carboxy-terminal domain RNA polymerase II polypeptide A small phosphatase 1 (Homo … | Recombinant Scp1, phosphopeptide, malachite green phosphate absorbance | inhibition, % at 20 µM | actives 0.88% (n = 340,000) | AID 493091, 2011;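 active = inhibition above about 50% at 20 µM, limit read from the data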;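 also: plate controls were DMSO wells with enzyme for no effect and wells lacking enzyme for full effect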
#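 Test system: SCP-1 catalytic domain; Buffer or medium: Acidic Tris acetate buffer with magnesium and detergent; Also added: Phosphorylated 17-residue peptide substrate; Compound: single 20 µM dose, 1% DMSO; Schedule: enzyme reaction 45 min at room temperature, colour 5 min, stabilisation 30 min; Signal: Phosphate-binding colour reagent, absorbance read at 630 nm.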
# SUMO1-SIM PPI – modulators of SUMO1 protein-protein interactions, primary screen, biochemical, uHTS; SUMO1 binding to a labelled peptide, TR-FRET, 1 h; inhibition, % at 20 µM; actives 0.33% (n = 360,000); AID 602429, 2012; in the data active = inhibition above about 37%
# Target sequence (P63165 whole entry, looked up): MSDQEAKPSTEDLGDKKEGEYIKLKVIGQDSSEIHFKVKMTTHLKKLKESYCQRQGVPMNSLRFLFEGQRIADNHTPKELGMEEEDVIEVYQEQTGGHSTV
# Starred values were filed as active, the others as inactive; x = no result shown. Hits are enriched below; roughly 1.9% of the tested compounds scored in any of these assays.
SMILES,DNMT1 inh,CSN deneddyl inh,LMPTP block,STEP inh,Scp1 inh,SUMO1-SIM PPI
CCCCn1c(=O)[nH]c2nc3cc(N)ccc3nc2c1=O,54*,-71,-3,-77,-5,-20
CCC(=O)c1ccc(OCC(O)CN2CCN(S(=O)(=O)c3ccc(NC(C)=O)cc3)CC2)cc1 (stereo not drawn),3,0,-1,-3,-1,-1
Cc1cccc(C(=O)OCC(=O)NCCCc2ccccc2)c1,1,-15,0,2,1,0
COc1ccc(C(=O)N2CCOC2CNC(=O)C(=O)NCc2ccccn2)cc1 (stereo not drawn),-1,0,-1,2,x,6
COC(=O)c1ccc(C)c(NC(=O)COC(=O)C2CC3CCCC(C2)C3=O)c1 (stereo not drawn),5,2,-1,1,-8,1
O=C(N/N=C/c1ccc(-c2ccc(S(=O)(=O)Nc3ncccn3)cc2)o1)c1cc2ccccc2cc1O,86*,32,8,1,-18,39*
Nc1nc(SCC(=O)c2cc3ccccc3o2)n[nH]1,-4,0,1,-5,-3,40*
O=C(COc1ccccc1Cl)NCCCNC(=O)c1ccncc1,-1,6,-1,-2,9,3
Cn1nnc(NC(=S)NC(=O)c2cccc3ccccc23)n1,1,-2,-1,1,-2,-6
CS(=O)(=O)Nc1cccc(NC(=O)c2cccc3c(-c4cccc(C(N)=O)c4)coc23)c1,-4,-3,2,-4,x,21
Cc1cc(N2CCCC2)nc(-c2ccccc2O)n1,0,-4,1,6,-13,69*
COCCN1C(=NCCCOC(C)C)N[C@@H](c2ccccc2)C(C(=O)OC)=C1C,3,-5,-2,-2,55*,2
NC(=S)N/N=C1\CC(c2ccc3c(c2)OCCO3)Oc2ccc(F)cc21 (stereo not drawn),-4,0,4,0,-17,-5
O=c1cc(-c2ccc(O)c(O)c2)oc2cc(O[C@@H]3O[C@H](CO)[C@@H](O)[C@H](O)[C@H]3O)cc(O)c12,52*,5,1,2,-2,-16
CCCc1n(CC(O)COCc2ccccc2)c2ccccc2[n+]1C (stereo not drawn),3,-9,1,-3,21,-1
CCOC(=O)C1CCCN(C(=O)C(CCSC)NC(=O)COc2ccccc2)C1 (stereo not drawn),1,-4,1,-2,-1,-5
COc1ccccc1N/C(N)=N/c1nc(C(F)(F)F)cc(=O)[nH]1,-5,-1,2,-2,-11,2
COCCCOc1ccnc(CS(=O)c2nc3ccccc3[nH]2)c1C (stereo not drawn),-4,0,1,74*,14,1
Cc1ccc(Cn2c(CCNc3nc(-c4ccc(C)cc4)cs3)nc3cc(C(=O)NCCCO)ccc32)cc1,-78,1,2,-1,-3,52*
COC(=O)c1ccc(Nc2cc(C)nc(-c3ccccc3O)n2)cc1,3,2,3,-4,4,59*
CCN(CC)c1ccc2c(-c3ccc(S(=O)(=O)O)cc3S(=O)(=O)[O-])c3ccc(=[N+](CC)CC)cc-3oc2c1,14,-72,15,16,77*,14
COc1ccccc1-n1c(CNC(=O)c2ccc(S(=O)(=O)N3CCCCC3)cc2)n[nH]c1=S,0,-3,-1,3,5,2
CNS(=O)(=O)c1cccc(C(=O)OCC(=O)c2ccc3[nH]c(=O)[nH]c3c2)c1,-6,54*,23,1,24,21
CN(c1ccccc1C(=O)N1CCN(c2ccccc2F)CC1)S(=O)(=O)c1ccccc1,-1,-3,1,-1,-5,4
COCCn1c(SCC(=O)c2ccc3c(c2)OCCO3)nnc1C(C)C,0,84*,-1,0,-2,-4
SMILES,DNMT1 inh,CSN deneddyl inh,LMPTP block,STEP inh,Scp1 inh,SUMO1-SIM PPI
Cc1cc(C)cc(CC(=O)N2CCC2(C)C(=O)NS(=O)(=O)c2cccc(F)c2)c1 (stereo not drawn),0,-4,-1,3,x,3
COc1cc(NC(=O)C2CCC(CNc3c(N4CCCCC4)c(=O)c3=O)CC2)cc(OC)c1 (stereo not drawn),52*,0,1,-2,-3,7
CC(C)c1ccc(OCCCCN2CCCCC2)cc1,1,0,-2,-2,3,-4
CCc1ccc2cccc3c2c1N=CN3C,-23,-2,1,3,-4,-16
Oc1ccc(N=C/C=C/c2cccc(Br)c2)cc1-c1nc2ccccc2s1,52*,23,23,11,3,1
CCOC(=O)NCc1ccc2c(c1)cc(C)n2C,-12,2,4,6,-8,-28
O=C(CCN1CCCCC1)c1ccccc1,6,-1,-1,-2,-6,0
O=C(N/N=C/c1ccc([N+](=O)[O-])s1)c1cccc(Br)c1,21,13,75*,55*,97*,-6
Cc1nc2nc(-c3ccccc3)cc(=O)n2[nH]1,-3,-3,-1,-1,-4,-2
O=C(COC(=O)c1ccc(Br)o1)Nc1nc2c(F)c(F)c(F)cc2s1,10,10,60*,14,35,4
CC(C)n1ncc2c(C(=O)Nc3ccc(S(N)(=O)=O)cc3)cc(C3CC3)nc21,-134,113*,-7,-6,-7,-129
CN(C)S(=O)(=O)Oc1cc(Cl)ccc1C(=O)Nc1ccc(F)cc1F,-2,0,1,4,-10,-2
N=c1c2c3c(sc2nc2n1CCCCC2)CCCCC3,4,1,0,42*,-2,4
COCCn1nnnc1C(c1ccccc1OC)N1CCc2ccccc2C1 (stereo not drawn),2,-2,-2,-3,0,-2
O=C(NCCCc1ccncc1)C1CCC(=O)N(CCc2cccc(F)c2)C1 (stereo not drawn),-1,1,-1,0,-2,0
Cc1cc(C)cc(OCC(=O)OCc2cc([N+](=O)[O-])cc3c2OCOC3)c1,-5,-2,2,1,-7,-9
CCOc1ccc(NC(=O)/C(C#N)=C\c2ccc(N3CCCC3)c(C)c2)cc1,38,47*,-3,-7,-10,-4
Cn1cnnc1SCC(=O)Nc1ccc(OCc2ccccc2)cc1,-10,50*,2,1,-4,67*
Nc1ccc2nc3c(=O)n(CCc4ccccc4)c(=O)[nH]c3nc2c1,51*,-78,3,-75,-2,-36
CCN(CC)c1ccc(/C=C(/C#N)c2nc3ccc(C)cc3[nH]2)c(OC(C)C)c1,53*,-72,16,-48,3,-80

# High-throughput results: PubChem, Sanford-Burnham Center for Chemical Genomics
